# Calls of active or inactive are those of the source. The calls are words filed in the database; no cut-off is given here.
# Key:
# NCI-H460 [1] = assay: Induction of CHOP protein expression in human NCI-H460 cells after 6 to 24 hrs by Western blot analysis; type: functional, cell-based
# Summary of the method: (§1)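 H460 cells treated for 6–24 h, or across a range of concentrations. CHOP protein measured by Western blot, densitometry expressed as percent of control; Student's t test.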
# NCI-H460 [2] = assay: Induction of CHOP protein expression in human NCI-H460 cells at 20 uM after 6 to 24 hrs by Western blot analysis; type: functional, cell-based; summary of the method: as §1
# [3] = biological target: Transcription factor Jun (Homo sapiens) (UniProt P05412); assay: Induction of c-Jun phosphorylation in human NCI-H460 cells at 20 uM by Western blot analysis; type: cell-based; conditions: TDE = time-dependent effect
# Sequence of Transcription factor Jun (Homo sapiens) (P05412 whole entry): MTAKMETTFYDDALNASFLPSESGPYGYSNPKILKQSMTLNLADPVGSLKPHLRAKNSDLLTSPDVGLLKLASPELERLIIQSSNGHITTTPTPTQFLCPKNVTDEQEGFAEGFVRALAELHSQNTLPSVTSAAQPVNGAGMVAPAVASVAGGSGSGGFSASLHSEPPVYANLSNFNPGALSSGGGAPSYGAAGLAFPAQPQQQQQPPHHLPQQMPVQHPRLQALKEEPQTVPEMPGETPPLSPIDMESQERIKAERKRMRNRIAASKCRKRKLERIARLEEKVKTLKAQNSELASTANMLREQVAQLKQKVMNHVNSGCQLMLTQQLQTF
# Summary of the method: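 H460 cells in RPMI 1640 with 5% FBS, treated at 20 μM for 12 h. Lysates in Tris-HCl pH 7.4, NP40, SDS buffer with protease/phosphatase inhibitors. p-c-Jun examined by Western blot with HRP secondary and chemiluminescence, actin as equal-loading control.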
# NCI-H460 [4] = assay: Induction of ATF-4 protein level in human NCI-H460 cells at 20 uM after 6 hrs by Western blot analysis
# Mus musculus = assay: Toxicity in ICR mouse assessed as body weight change at 400 to 800 mg/kg; type: organism-based; set-up: dose 400-800 mg/kg; conditions: in vivo
# NCI-H460 [5] = assay: Induction of apoptosis in human NCI-H460 cells assessed as morphological changes at 5 to 20 uM after 24 hrs by light microscopic analysis; type: functional, cell-based
# Summary of the method: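 H460 cells treated at 5, 10 or 20 μM for 24 h; morphology imaged by light microscope at 20× magnification.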
# NCI-H460 [6] = assay: Cytotoxicity against human NCI-H460 cells after 72 hrs by MTT assay; type: functional, cell-based; conditions: NCI-H460, 72 h
# Summary of the method: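 H460 cells grown in RPMI 1640 with 5% FBS at 37 °C, 10% CO2, treated 24 h after seeding. Compounds in DMSO diluted into medium at final 100, 33.3, 11.1 and 3.7 μg/mL for 72 h. MTT (5 mg/mL in 0.9% NaCl) added for 3 h, formazan dissolved in DMSO and read at 570 nm; IC50 derived.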
# NCI-H460 [7] = assay: Antitumor activity against human NCI-H460 cells xenografted in ip dosed nude Balb/cA mouse assessed as decrease in tumor volume administered qd for 20 days; type: functional, organism-based
# Summary of the method: (§2)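 BALB/cA nu/nu female athymic mice bearing sc right-flank xenografts (3 × 10^6 H460 cells in PBS); once-daily ip dosing began on day 10, when tumors reached 100–300 mm3. Water-soluble liposome preparation in PBS at 10 or 50 mg/kg; controls received liposome vehicle in PBS. Volume = lw²/2; T/C read on day 22. Seven mice per group, mean ± SD; Student's t test.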
# NCI-H460 [8] = assay: Induction of XBP-1 mRNA expression in human NCI-H460 cells after 3 hrs by real time quantitative PCR analysis
# NCI-H460 [9] = assay: Induction of ATF-4 mRNA expression in human NCI-H460 cells after 3 hrs by real time quantitative PCR analysis
# NCI-H460 [10] = assay: Induction of XBP-1 protein expression level in human NCI-H460 cells after 6 hrs by Western blot analysis; type: functional, cell-based
# Summary of the method: (§3)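 H460 cells exposed to 20 μM for varying times, or to a range of concentrations for 6 h. ATF-4 and XBP-1 protein measured by Western blot with actin as loading control.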
# NCI-H460 [11] = assay: Cytotoxicity against human NCI-H460 cells assessed as reduction of cell viability at 5 to 30 uM after 24 hrs by CellTiter-Glo analysis; type: functional, cell-based
# Summary of the method: (§4)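 H460 cells (5 × 10^3/well) seeded overnight, then given fresh medium containing compound from DMSO stock (final 5, 10, 20 μM; 2.5–30 μM in the figure) for 24 h. Viability measured with CellTiter-Glo and expressed as percent of vehicle-treated cells; Student's t test.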
# NCI-H460 [12] = assay: Induction of apoptosis in human NCI-H460 cells assessed as non-viable necrotic cells at 5 uM after 6 hrs by annexinV-propidium iodide staining based flow cytometric analysis relative to control; type: functional
# Summary of the method: (§5)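 H460 cells plated for 6 h, then treated with 5, 10 or 20 μM. Cells washed, trypsin-EDTA detached and resuspended in PBS, then stained with annexin V and propidium iodide plus RNase and 0.1% Triton X-100 for 30 min at 37 °C before flow cytometry. Figure legend gives 6 h incubation.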
# NCI-H460 [13] = assay: Induction of apoptosis in human NCI-H460 cells assessed as early apoptotic cells at 20 uM after 6 hrs by annexinV-propidium iodide staining based flow cytometric analysis relative to control; type: functional; summary of the method: as §5
# NCI-H460 [14] = assay: Induction of XBP-1 protein level in human NCI-H460 cells at 20 uM after 6 hrs by Western blot analysis
# NCI-H460 [15] = assay: Induction of CHOP mRNA expression in human NCI-H460 cells after 12 hrs by real time quantitative PCR analysis; type: functional, cell-based
# Summary of the method: (§6)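 H460 cells exposed to a concentration range for 6 or 12 h. CHOP mRNA measured by RT-PCR/qPCR and normalized to β-actin.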
# NCI-H460 [16] = assay: Induction of apoptosis in human NCI-H460 cells assessed as early apoptotic cells at 10 uM after 6 hrs by annexinV-propidium iodide staining based flow cytometric analysis relative to control; type: functional; summary of the method: as §5
# NCI-H460 [17] = assay: Antitumor activity against human NCI-H460 cells xenografted in nude Balb/cA mouse assessed as decrease in tumor volume at 10 mg/kg, ip qd for 20 days measured on day 22 relative to control; type: functional; set-up: scale not given: the % may be the effect or the level left; conditions: route intraperitoneal; summary of the method: as §2
# NCI-H460 [18] = assay: Induction of CHOP mRNA expression in human NCI-H460 cells after 6 hrs by real time quantitative PCR analysis; type: functional, cell-based; summary of the method: as §6
# NCI-H460 [19] = assay: Induction of apoptosis in human NCI-H460 cells assessed as late apoptotic cells at 20 uM after 6 hrs by annexinV-propidium iodide staining based flow cytometric analysis relative to control; type: functional; summary of the method: as §5
# NCI-H460 [20] = assay: Cytotoxicity against human NCI-H460 cells assessed as reduction of cell viability at 5 to 20 uM after 24 hrs by CellTiter-Glo analysis; type: functional, cell-based; summary of the method: as §4
# NCI-H460 [21] = assay: Induction of apoptosis in human NCI-H460 cells assessed as viable cells at 10 uM after 6 hrs by annexinV-propidium iodide staining based flow cytometric analysis relative to control; type: functional; conditions: NCI-H460, 6 h, read-out: Activity; summary of the method: as §5
# NCI-H460 [22] = assay: Induction of ATF-4 protein expression level in human NCI-H460 cells after 6 hrs by Western blot analysis; type: functional, cell-based; summary of the method: as §3
# NCI-H460 [23] = assay: Induction of apoptosis in human NCI-H460 cells assessed as activation of caspase 9 activation at 20 uM after 24 hrs by Western blot analysis; type: functional, cell-based
# NCI-H460 [24] = assay: Cytotoxicity against human NCI-H460 cells assessed as cell viability at 20 uM after 24 hrs by CellTiter-Glo analysis; type: functional; conditions: NCI-H460, 24 h, read-out: Activity; summary of the method: as §4
# NCI-H460 [25] = assay: Increase in p53 expression in human NCI-H460 cells at 20 uM by Western blot analysis; type: functional, cell-based; conditions: TDE = time-dependent effect
# Summary of the method: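 H460 cells exposed to 20 μM for varying times, or to a range of concentrations for 12 h. Lysates made in Tris-HCl pH 7.4/NaCl/NP40/SDS buffer with protease and phosphatase inhibitors, then probed for p53 by Western blot with chemiluminescent detection; bands quantified by densitometry.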
structure (smiles),measurement,setting,value
COc1cccc(/C=C/C(=O)/C=C/c2cccc(OC)c2OC)c1OC,Activity,NCI-H460 [1],Dose-dependent effect
same,Activity,NCI-H460 [2],Active
same,Activity,[3],tde
same,Activity,NCI-H460 [4],Active
same,Activity,Mus musculus,Non-toxic
same,Activity,NCI-H460 [5],Active
same,IC50,NCI-H460 [6],6.74 µM
same,Activity,NCI-H460 [7],Dose-dependent effect
same,Activity,NCI-H460 [8],Dose-dependent effect
same,Activity,NCI-H460 [9],Dose-dependent effect
same,Activity,NCI-H460 [10],Dose-dependent effect
same,Activity,NCI-H460 [11],Active
same,Activity,NCI-H460 [12],0.55%
same,Activity,NCI-H460 [13],29.68%
same,Activity,NCI-H460 [14],Active
same,Activity,NCI-H460 [15],Dose-dependent effect
same,Activity,NCI-H460 [16],22.74%
same,Activity,NCI-H460 [17],75.8%
same,Activity,NCI-H460 [18],Dose-dependent effect
same,Activity,NCI-H460 [19],11.56%
same,Activity,NCI-H460 [20],Active
same,viability at 10 µM,NCI-H460 [21],72.5%
same,Activity,NCI-H460 [22],Dose-dependent effect
same,Activity,NCI-H460 [23],Active
same,viability at 20 µM,NCI-H460 [24],16%
same,Activity,NCI-H460 [25],tde

# Source: ChEMBL document CHEMBL1781992, “A novel monocarbonyl analogue of curcumin, (1E,4E)-1,5-bis(2,3-dimethoxyphenyl)penta-1,4-dien-3-one, induced cancer cell H460 apoptosis via activation of endoplasmic reticulum stress signaling pathway” (J Med Chem, 2011)
